# ALR inh = inhibitors of human ALR sulfhydryl oxidase, primary screen, biochemical, H2O2 detection, HRP-luminol luminescence, single point; FAD-linked sulfhydryl oxidase ALR (Homo sapiens), P55789; 290,000 tested, 3.8% active; purified ALR, DTT oxidation; inhibition, % (concentration not given with the values);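 active = mean replicate inhibition above about 79%, with every replicate also reaching it, limit read from the data; inconclusive = only one of the two criteria met; inactive = mean below limit and not every replicate reaching it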
# Target sequence (P55789 whole entry, looked up): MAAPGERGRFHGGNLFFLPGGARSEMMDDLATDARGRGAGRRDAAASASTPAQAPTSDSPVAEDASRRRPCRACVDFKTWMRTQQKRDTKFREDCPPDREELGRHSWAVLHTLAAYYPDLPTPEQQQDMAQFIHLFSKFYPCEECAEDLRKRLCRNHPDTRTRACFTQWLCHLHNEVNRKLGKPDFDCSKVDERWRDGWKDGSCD
# Rin1 Abl inh = inhibitors of Rin1-Abl protein binding, primary screen, biochemical, TR-FRET | Tyrosine-protein kinase ABL1 (Homo sapiens) + Ras and Rab interactor 1 (Homo sapiens), … | inhibition, % at 7.35 µM | 360,000 tested, 0.4% active; in the data active = inhibition above about 5%, passing the limit was not always enough
# SUMO HTRF inh = inhibitors of in vitro SUMOylation cascade, primary screen, biochemical, HTRF, uHTS; inhibition, % at 35 µM; HTRF SUMOylation assay, SAE1/SAE2 + UBC9; 290,000 tested, 0.36% active; AID 2006, 2009; in the data active = inhibition above about 50%, passing the limit was not always enough; inconclusive = no clear call, values can overlap the other calls
# PREPL inhibitor = PREPL enzyme inhibitors, primary screen, biochemical, fluorescence polarization; Prolyl endopeptidase-like (Homo sapiens), Q4J6C6; recombinant PREPL, fluorescence polarization activity-based probe; inhibition, % at 5.96 µM; 320,000 tested, 0.68% active; in the data active = inhibition above about 43%;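 also: 0% = enzyme with DMSO and 100% = wells lacking enzyme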
# RBBP9 inhibitor = human RBBP9 inhibitors, primary screen, biochemical, fluorescence polarization, FP-Rh probe, HTS; Serine hydrolase RBBP9 (Homo sapiens), O75884; recombinant RBBP9; inhibition, % at 7.94 µM; 220,000 tested, 0.2% active; AID 1515, 2009;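 active = inhibition above the campaign mean of all tested compounds plus 3 SD, cut at about 14% in these data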;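 also: plate controls were DMSO wells with RBBP9 for no effect and wells lacking RBBP9 protein for full effect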
# Target sequence (O75884 whole entry, looked up): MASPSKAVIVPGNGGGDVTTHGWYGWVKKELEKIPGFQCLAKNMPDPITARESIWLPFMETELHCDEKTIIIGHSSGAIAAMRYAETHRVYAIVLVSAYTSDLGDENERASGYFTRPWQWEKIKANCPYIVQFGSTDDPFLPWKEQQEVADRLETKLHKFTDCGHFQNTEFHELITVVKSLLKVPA
#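 System: RBBP9 protein / Quantity: 2.5 µM RBBP9 dispensing solution, before mixing / Also added: Serine-hydrolase probe FP-Rh, 375 nM pre-mixing / Dosing: 7.94 µM single dose, 0.794% DMSO / Timing: enzyme-compound preincubation 30 min, then probe labeling 45 min, 25 °C / Signal: FP readout at 525/598 nm / Controls: DMSO-treated enzyme wells and wells lacking RBBP9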
# UBC13 polyUb = UBC13 polyubiquitin chain formation inhibitors, primary screen, biochemical, TR-FRET, uHTS | Ubiquitin-conjugating enzyme E2 N (Homo sapiens), P61088 | inhibition, % at 20 µM | 330,000 tested, 0.47% active | AID 485273, 2010; in the data active = inhibition above about 45%, passing the limit was not always enough; inconclusive = no clear call, values can overlap the other calls
# Target sequence (P61088 whole entry, looked up): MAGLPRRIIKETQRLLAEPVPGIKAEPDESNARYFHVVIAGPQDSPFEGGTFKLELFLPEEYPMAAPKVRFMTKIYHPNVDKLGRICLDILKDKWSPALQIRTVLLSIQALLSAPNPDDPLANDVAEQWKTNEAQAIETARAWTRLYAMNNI
# Starred values were filed as active, the others as inactive; u = inconclusive; x = no result shown. Hits are enriched below; roughly 4.3% of the tested compounds scored in any of these assays.
SMILES,ALR inh,Rin1 Abl inh,SUMO HTRF inh,PREPL inhibitor,RBBP9 inhibitor,UBC13 polyUb
COc1ccc(-c2nc3ccc(C)cn3c2CC(C)(C)C)cc1OC,x,4,x,x,x,x
CC(=O)Nc1ccc2c(c1)ncn2C,-5,-2,13,-9,-14,-5
Cc1ccc2nc3c(c(Nc4ccc5c(c4)OCCO5)c2c1)CCC3,98*,-5,7,11,-3,0
CN(C)S(=O)(=O)c1ccc(C(=O)NCCN2C(=O)S/C(=C\c3cccnc3)C2=O)cc1,-4,-1,11,11,-1,-12
COc1ccc(OC)c(NC(=O)c2ccc(CSc3ncccn3)cc2)c1,-22,-1,6,1,-5,-4
O=C(/C=C/c1cccc(Cl)c1)NNC(=O)c1ccncc1,18,0,x,3,x,-5
Oc1[nH]c2ccc(Br)cc2c1N=NC(=S)N1CCOCC1,99*,-3,-68,23,-4,-52
O=C(CN1C(=O)/C(=C\c2ccco2)SC1=S)Nc1ccc(O)cc1C(=O)O,39,0,82*,9,x,-12
COc1cccc(NC(=O)c2ccnc(N3CCC(C(=O)NCc4ccccc4OC)CC3)c2)c1,1,2,28,9,x,3
CCCCN(C(=O)c1ccc(C)o1)c1c(N)n(CC(C)C)c(=O)[nH]c1=O,3,-2,x,7,x,5
Cc1c2c(nc3ccccc13)CC(C)(C)CC2=O,94*,2,10,5,-1,-6
CC(C(=O)Nc1ccc(C#N)cc1)N1CCN(C(=O)C2CC2)CC1 (centres undefined),-1,3,x,15,x,6
COc1ccc(NC(=O)c2cccnc2)cc1,-13,-1,16,2,x,-7
COc1ccc(CNC(=O)CN2CCN(c3ccc(F)cc3)CC2)cc1,20,1,-15,-30,x,7
Cc1c(CCC(=O)NCCCN2CCCC2=O)c(=O)oc2c(C)c(O)ccc12,x,-4,u,13,x,28
COc1ccc(-n2c(CNC(=O)c3cc(OC)c(OC)c(OC)c3)n[nH]c2=S)cc1,93*,-2,-2,7,-2,-10
CCCN1CCCc2cc(CN)ccc21,100*,1,41,63*,1,-24
CCOc1ccc2nc(N3CCCCCC3)sc2c1,90*,5,-12,8,-7,12
Cc1ccc(-c2cnn(-c3ccccc3)c2N)cc1,1,2,6,41,x,-2
CN1C=CC=C/C1=C(\C#N)c1nc2ccccc2[nH]1,99*,-7,-18,4,-8,-25
CC(=O)Nc1cccc(NC(=O)CSc2nc(=O)n(Cc3ccncc3)c3c2CCC3)c1,99*,-3,x,7,x,0
COc1ccc(NC(=O)COC(=O)c2c(C)noc2C)cc1Cl,x,-4,x,x,x,x
CC(C)(C)CNc1cc(N2CCOCC2)ccc1[N+](=O)[O-],1,-5,-26,3,-3,-42
O=c1oc(-c2cccs2)nc2sc3c(c12)CCCC3,-2,-1,26,24,-1,2
C=CCOc1cccc(C2C(C(=O)c3cc4ccccc4o3)=C(O)C(=O)N2c2cc(C)on2)c1 (centres undefined),-12,-1,2,15,x,-5
SMILES,ALR inh,Rin1 Abl inh,SUMO HTRF inh,PREPL inhibitor,RBBP9 inhibitor,UBC13 polyUb
CC1CCCC(C)N1C(=O)CSc1ncccn1 (centres undefined),-4,4,12,17,x,-2
N#CCOc1ccccc1CNC[C@H]1O[C@@H](n2cnc3c(=O)[nH]c(N)nc32)[C@H](O)[C@@H]1O,x,4,x,x,x,x
CC(C)c1ccc(Oc2cccc3c2S(=O)(=O)N(C2CCCC2)CC(COCc2ccccc2)O3)cc1 (centres undefined),x,1,x,x,x,x
Cc1ccc(NC(=O)C2CC(=O)N/C(=N/N=C/c3ccco3)S2)cc1 (centres undefined),-3,2,14,-3,-9,9
CCCCCc1ccnc(CC(=O)c2ccc(OC)cc2)c1,x,1,x,x,x,x
CC(Oc1ccc(Cl)cc1Cl)C(=O)Nc1ccc(O)cc1 (centres undefined),98*,0,3,1,-3,5
Cc1cc(C)n(CC(O)Cn2c3ccccc3c3ccccc32)n1 (centres undefined),x,0,-15,8,-10,10
Cc1ccc(C(=O)NCCc2c[nH]c3ccccc23)s1,x,2,13,-1,x,1
Cc1cc(C(=O)N2CCCC(Nc3ccccc3)C2)c2ccc(F)cc2n1 (centres undefined),99*,-1,-11,5,x,4
Cc1ccc(-n2nc(C)c(Sc3ccccc3[N+](=O)[O-])c2N)cc1,87*,-4,-1,3,3,-5
CSc1cccc(N2CC(C(=O)Nc3ccccc3N3CCCC3)CC2=O)c1 (centres undefined),2,-2,x,19,x,1
Cc1ccc(OCCCn2ccnc2)c(Br)c1,-15,-3,9,-10,x,2
CCS(=O)CCSc1nc2ccccc2s1 (centres undefined),99*,-1,-16,-2,5,8
CCCCc1nc(N2CCOCC2)c(C#N)c2c1COC(C)(C)C2,100*,1,16,10,1,8
O=C(NCCCN1CCOCC1)c1cc2c(s1)CSC2,99*,-3,24,6,-5,8
Cc1ccc(Cl)cc1NC(=S)NN,10,4,3,-3,9,4
O=C(NC1CCCCC1)N1CCN(c2ccc(Cl)cc2)CC1,99*,3,4,31,x,-10
COc1ccc(NC(=O)N2CCCc3ccccc32)cc1,-12,-1,-13,-4,-5,4
O=C(O)/C=C/C(=O)Nc1ccc(C2(c3ccc(NC(=O)/C=C/C(=O)O)cc3)c3ccccc3-c3ccccc32)cc1,98*,-2,27,4,x,-25
Clc1ccc(CN2CCc3c([nH]c4ccccc34)C2)cc1Cl,3,0,-29,-6,x,2
Nn1cc(-c2ccccc2)nc1SCC(=O)Nc1ccc(S(N)(=O)=O)cc1,x,-1,22,6,-13,-12
COc1ccc(CNC(=O)C2CCN(S(=O)(=O)c3ccc(N4CCCC4=O)cc3)CC2)cc1,x,1,x,x,x,x
CCc1noc(C)c1C(=O)NNC(=O)COc1ccccc1C,x,2,x,18,x,3
CNc1nc2c(c(=O)[nH]c(=O)n2C)n1CCCc1ccccc1,8,-1,8,-1,x,4
Fc1cccc(Cl)c1CNn1cn[nH]c1=S,82*,-4,18,2,-1,7
